{"data": "Published values collected from several papers", "target": "Mitogen-activated protein kinase kinase kinase 2 (MAP3K2, Homo sapiens, UniProt Q9Y2U5)", "One construct used (Q9Y2U5 1-619)": "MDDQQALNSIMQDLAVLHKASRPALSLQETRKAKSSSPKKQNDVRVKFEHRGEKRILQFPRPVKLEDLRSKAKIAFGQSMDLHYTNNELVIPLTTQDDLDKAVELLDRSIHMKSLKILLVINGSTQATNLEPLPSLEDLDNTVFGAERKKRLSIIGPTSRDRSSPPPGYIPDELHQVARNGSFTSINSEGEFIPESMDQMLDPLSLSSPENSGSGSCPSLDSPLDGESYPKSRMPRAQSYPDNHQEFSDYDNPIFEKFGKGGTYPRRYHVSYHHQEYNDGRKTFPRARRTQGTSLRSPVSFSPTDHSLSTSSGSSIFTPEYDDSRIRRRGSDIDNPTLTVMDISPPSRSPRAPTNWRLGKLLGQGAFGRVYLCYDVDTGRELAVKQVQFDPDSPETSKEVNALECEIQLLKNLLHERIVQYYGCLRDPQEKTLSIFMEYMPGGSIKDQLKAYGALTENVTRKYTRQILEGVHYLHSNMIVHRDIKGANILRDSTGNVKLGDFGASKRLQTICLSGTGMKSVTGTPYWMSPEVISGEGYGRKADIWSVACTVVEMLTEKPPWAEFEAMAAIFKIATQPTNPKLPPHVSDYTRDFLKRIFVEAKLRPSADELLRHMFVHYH"}
{"SMILES": "CN(C)C(=O)Cn1cc(-c2nc([C@@](C)(c3ccc(-c4cnc(N)nc4)cc3)C3CC3)no2)cn1", "test": "cell-free assay, competition with immobilised ligand", "setting": "1 µM", "endpoint": "remaining binding", "result": "94%"}
{"SMILES": "Cc1sc(C(=O)NC2COC2)cc1-n1cc(NC(=O)Nc2c(F)cccc2Cl)cn1", "test": "enzyme activity, inhibitor", "setting": "10 µM", "endpoint": "remaining activity", "result": "88.1%"}
{"SMILES": "CC(C)(C)c1nc(-c2cccc(NS(=O)(=O)c3c(F)cccc3F)c2F)c(-c2ccnc(N)n2)s1", "test": "enzyme activity, inhibitor, radiometric", "setting": "1 µM", "endpoint": "remaining activity", "result": "57%"}
{"SMILES": "O=c1nc(-c2ccccn2)sc2ccccc12", "test": "binding, competition with immobilised ligand", "setting": "1 µM", "endpoint": "remaining binding", "result": "92%"}
{"SMILES": "Cc1cc(NC(=O)c2cccc3cc(-c4cccc5[nH]nc(N)c45)ccc23)ccc1F", "test": "enzyme activity, inhibitor", "setting": "0.1 µM", "endpoint": "activity vs control", "result": "100%"}
{"SMILES": "Cc1ccc(C(=O)NCc2ccsc2)cc1C#Cc1cn(C(C)C)c2ncnc(N)c12", "test": "enzyme activity, inhibitor", "setting": "1 µM", "endpoint": "activity vs control", "result": "61%"}
{"SMILES": "COc1cc2c(Nc3ccc(Br)cc3F)ncnc2cc1OCC1CCN(C)CC1", "test": "cell-free assay", "setting": "0.5 µM", "endpoint": "remaining signal", "result": "108%"}
{"SMILES": "O=C(NCc1ncc(C(F)(F)F)cc1Cl)c1ccc2c(c1)C1(CCS(=O)(=O)CC1)[C@H](C1CC1)N2S(=O)(=O)c1ccc(F)cc1", "test": "cell-free assay, competition with immobilised ligand", "setting": "1 µM", "endpoint": "remaining binding", "result": "66%"}
{"SMILES": "Cc1ccc(C(=O)Nc2ccc(CN3CCN(C)CC3)c(C(F)(F)F)c2)cc1C#Cc1cnc2cccnn12", "test": "enzyme activity, inhibitor", "setting": "23.5 nM", "endpoint": "remaining activity", "result": "55%"}
{"SMILES": "CCN1CCN(Cc2ccc(NC(=O)c3ccc(C)c(Oc4ccnc5[nH]ccc45)c3)cc2C(F)(F)F)CC1", "test": "target engagement in cells, inhibitor, chemoproteomics", "test system": "Huh-7", "setting": "1 µM", "endpoint": "inhibition", "result": "-39%"}
{"SMILES": "O=C(Nc1cnn(-c2csc(C(=O)NC3COC3)c2)c1)Nc1ccccc1Cl", "test": "enzyme activity, inhibitor", "setting": "5 µM", "endpoint": "remaining activity", "result": "110%"}
{"SMILES": "CN([C@@H]1CCc2c(CC(=O)O)c3ccccc3n2C1)S(=O)(=O)c1ccc(F)cc1", "test": "cell-free assay, competition with immobilised ligand", "setting": "1 µM", "endpoint": "remaining binding", "result": "100%"}
{"SMILES": "CN1CC(Oc2cnc(C#N)cc2-c2ccn3nc(NC(=O)C4CC4)cc3c2)C1", "test": "enzyme activity, inhibitor", "setting": "1 µM", "endpoint": "inhibition", "result": "0%"}
{"SMILES": "N#CCCc1ccc2c(c1)-c1[nH]c3ccc([N+](=O)[O-])cc3c1CC(=O)N2", "test": "cell-free assay", "setting": "0.5 µM", "endpoint": "remaining signal", "result": "61.5%"}
